Compound activity from PubChem BioAssay.
Sampled rows, rich in hits. Any-hit rate of the full collection: about 1.6%.
ADAM10 inh: human ADAM10 inhibitors, primary screen, biochemical, QFRET, HTS; Disintegrin and metalloproteinase domain-containing protein 10 (Homo sapiens), O14672; recombinant ADAM10, EDANS/DABCYL FRET peptide cleavage, 3 h; 370,000 compounds, 0.62% hits; inhibition, % at 7 µM;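 active means inhibition above a per-campaign cutoff equal to the mean of compounds falling between control-based bounds plus 3 SD, cut at about 20% in these data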;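 further: 0% = DMSO wells while the 100% control is not disclosed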
MT1-MMP act inh: blockers of MT1-MMP proenzyme processing, primary screen, HT1080 RFP-PRO-GFP cells, GFP/RFP fluorescence. 360,000 compounds, 0.061% hits. Matrix metalloproteinase-14 (Homo sapiens), P50281. GFP/RFP ratio fluorescence, overnight; percent of plate control window, DMSO zero. GFP/RFP ratio change, % at 20 µM;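 active means GFP/RFP ratio change of at least 30% with cell ATP level not reduced by more than half and red fluorescence within 50% of control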
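system = RFP-PRO-GFP reporter HT1080 cells | dosing = 20 µM single dose, 1% DMSO | timing = overnight cell settling, then overnight compound exposure, 37 °C, 5% CO2 | read-out basis = GFP/RFP fluorescence ratio | controls = DMSO and RFP-L50D-GFP cell wells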
ADAM17 inh: ADAM17 inhibitors, primary screen, biochemical, QFRET; Disintegrin and metalloproteinase domain-containing protein 17 (Homo sapiens), P78536; recombinant ADAM17, EDANS/DABCYL FRET peptide cleavage; inhibition, % at 6.95 µM; 370,000 compounds, 0.83% hits; AID 720648, 2013;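 active means inhibition above the mean of compounds lying between control limits plus 3 SD, set per campaign, cut at about 8.5% in these data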;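 further: 0% = DMSO-only wells as the low control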
Target sequence (P78536 215-824 limits assumed): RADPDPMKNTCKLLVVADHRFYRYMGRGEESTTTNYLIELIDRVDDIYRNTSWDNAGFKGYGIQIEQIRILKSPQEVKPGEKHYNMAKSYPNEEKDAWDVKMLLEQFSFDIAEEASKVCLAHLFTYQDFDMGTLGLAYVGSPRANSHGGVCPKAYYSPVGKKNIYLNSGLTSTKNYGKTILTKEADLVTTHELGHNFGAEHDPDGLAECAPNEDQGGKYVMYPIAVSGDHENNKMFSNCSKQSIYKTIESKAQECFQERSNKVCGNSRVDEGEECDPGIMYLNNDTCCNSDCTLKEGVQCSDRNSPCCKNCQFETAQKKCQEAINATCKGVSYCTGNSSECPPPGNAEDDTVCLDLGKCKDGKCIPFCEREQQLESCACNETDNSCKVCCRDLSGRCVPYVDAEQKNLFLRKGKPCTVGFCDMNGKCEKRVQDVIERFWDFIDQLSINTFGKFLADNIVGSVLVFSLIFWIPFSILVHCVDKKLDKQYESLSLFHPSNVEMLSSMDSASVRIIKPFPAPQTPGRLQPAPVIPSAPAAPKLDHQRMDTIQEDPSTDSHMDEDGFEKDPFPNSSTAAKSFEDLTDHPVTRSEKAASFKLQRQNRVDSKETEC
Tn7 DDE FP: inhibitors of Tn7 peptide binding to fibrin DD(E), primary screen, biochemical, fluorescence polarization, human fibrin, Tn7 probe; 370,000 compounds, 0.13% hits; Fibrinogen beta chain (Homo sapiens), P02675; AID 720508, 2013; inhibition, % at 8.3 µM; FP displacement of FITC-Tn7 peptide from fibrin DD(E); 0% = median of compound wells per plate;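 active means inhibition above the mean of compounds falling within the control limits plus 3 SD of them, cut at about 14% in these data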;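 further: 0% = plate median of compound wells and 100% = 10 µM Aha-Tn7 peptide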
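Assay system: Fibrin-DD(E) protein isolated from polymerized human fibrin clots; read-out basis: percent inhibition; medium: Tris/NaCl/CaCl2 buffer, pH 7.8; signal: FP measurement; incubation: 10 min plus 3 h, room temperature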
Tn6 DDE FP: inhibitors of Tn6 peptide binding to fibrin DD(E), primary screen, biochemical, fluorescence polarization, human fibrin, Tn6 probe | Fibrin DD(E) TRITC-Tn6 fluorescence polarization displacement | inhibition, % at 8.3 µM | 370,000 compounds, 0.21% hits | AID 720509, 2013;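 active means inhibition above a per-campaign cutoff: mean of compounds within control limits plus 3 SD, cut at about 15% in these data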;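 further: 0% = median of all compound wells on the plate and 100% = blocking peptide control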
ADAM10 counter: ADAM10 inhibitors, counter-screen for ADAM17 exosite inhibitor project, biochemical, FRET, human ADAM10; shares compounds with ADAM17 inh; recombinant ADAM10, EDANS/DABCYL FRET peptide cleavage, 3 h; inhibition, % at 6.95 µM; 2,900 compounds, 47% hits;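 active means mean inhibition over the triplicate runs exceeds the activity threshold set in the earlier primary screen, cut at about 20% in these data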;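 further: 0% = DMSO wells and 100% = marimastat wells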
ADAM17 confirm: ADAM17 inhibitors, hit retest, confirmation, biochemical, QFRET peptide cleavage; shares compounds with ADAM17 inh; recombinant ADAM17, EDANS/DABCYL QFRET peptide cleavage; inhibition, % at 6.95 µM; 2,900 compounds, 65% hits;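 active means mean inhibition across replicates above the hit cutoff set in the primary screen, cut at about 8.5% in these data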;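 further: 0% = DMSO wells and 100% = marimastat wells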
* = called active by the depositor; nt = no result shown.

SMILES | ADAM10 inh | MT1-MMP act inh | ADAM17 inh | Tn7 DDE FP | Tn6 DDE FP | ADAM10 counter | ADAM17 confirm
O=C1CC(c2ccc3c(c2)OCO3)c2cc3c(cc2N1)OCO3 (configuration not stated) | 2.7 | -1.4 | -3.7 | -5.0 | -3.7 | nt | nt
C=C1[C@@H](CCO)N(S(=O)C(C)(C)C)C[C@@H]1C (some centres not stated) | -1.3 | nt | -0.7 | -6.3 | 4.2 | nt | nt
CCOC(=O)c1sc(SC)c2c1CCCC2=O | 14.8 | -0.4 | 9.3* | -8.4 | -0.1 | -5.2 | -0.4
COc1ccccc1CC1(C)C(=O)Nc2ccc(S(=O)(=O)NC3CCCCC3)cc21 (configuration not stated) | 6.4 | -0.5 | 1.0 | -5.7 | -2.4 | nt | nt
Cc1ccc(SCCC(=O)Nc2ccc(Br)c(C)c2)cc1 | 18.9 | -1.1 | 11.5* | -0.8 | -8.2 | 30.9* | 17.1*
Cc1ccc(OCc2nnc(SCC(=O)Nc3cccc4ccccc34)n2Cc2ccco2)cc1 | 16.8 | nt | 10.0* | 3.5 | -0.3 | 38.8* | 19.3*
Cc1[nH]c2ccc(C(=O)NCCCN(C)C3CCCCC3)cc2c1C | 0.1 | 0.7 | 8.7* | 0.9 | -0.4 | -49.3 | -10.3
N#CCOc1ccccc1CNC[C@H]1O[C@@H](n2cnc(C(N)=O)n2)[C@H](O)[C@@H]1O | 2.6 | -0.6 | 9.7* | 0.3 | -9.5 | 15.4 | 7.0
CC(=O)c1cc(-c2cccc(C#N)c2)c(=O)n2c1CCC2 | -6.1 | nt | -4.2 | 3.3 | 0.9 | nt | nt
CCOC(=O)[C@@]12CCCC=C1N(CCc1ccc(Cl)cc1)C(=O)[C@H]2CC(=O)NCc1ccc(OC)c(OC)c1 | 3.3 | nt | -0.5 | 8.8 | -1.7 | nt | nt
O=C(CN1CCc2onc(-c3ccc(-n4cc(-c5ccccc5)nn4)cc3)c2C1=O)N1CCOCC1 | -2.2 | nt | -2.5 | 4.8 | 0.6 | nt | nt
CCOc1ccc(NC(=O)c2cc(-c3ccc(Cl)cc3)nc3ccccc23)cc1 | -4.7 | nt | 0.9 | 1.7 | -1.1 | nt | nt
CCC[C@H]1[C@@H](OC(=O)NC2CCC2)CC[C@@]23CCCN2C(=O)CCC[C@@H]13 | -4.1 | nt | -6.3 | -1.6 | 6.9 | nt | nt
CCC[C@H]1[C@@H](NCc2ccccc2)CC[C@@]23CCCN2C(=O)CCC[C@@H]13 | 0.5 | nt | -2.0 | -0.2 | -2.4 | nt | nt
COC(=O)C1=C(C)N(C)C(=NCc2cccc(C(F)(F)F)c2)NC1c1ccc(Cl)cc1 (configuration not stated) | -6.5 | nt | -3.9 | 3.9 | 0.4 | nt | nt
COC(=O)[C@H](C)NC(=O)[C@@H]1CCCN1C(=O)CNP(=O)(OCc1ccccc1)OCc1ccccc1 | -2.5 | nt | -3.6 | 1.0 | 0.7 | nt | nt
CCn1c(COc2ccc(C)cc2)nnc1SCC(=O)Nc1ccc(Oc2ccccc2)cc1 | -1.5 | nt | -1.3 | 6.8 | -0.1 | nt | nt
Cc1ccc(S(=O)(=O)N2CCCc3cc(NC(=O)c4c(F)cccc4F)ccc32)cc1 | 16.7 | 2.1 | 12.5* | 1.3 | -1.0 | 27.4* | 13.8*
COc1cccc(CNC(=O)[C@H]2CCCN2C(=O)[C@H]2CCCN2C(=O)c2ccc(F)c(F)c2)c1 | -5.5 | nt | -2.9 | -3.3 | -6.9 | nt | nt
COC(=O)[C@]12C[C@H](CC(=O)N3CCC(c4ccccc4)CC3)C(=O)N(CCC3=CCCCC3)C1=C[C@H](C(C)C)O[C@@H]2C1CC1 | -1.2 | nt | -2.7 | -2.0 | 1.7 | nt | nt
O=P(Cc1ccccc1)(c1ccccc1)c1ccccc1 | 1.6 | 2.4 | 0.8 | 3.2 | -3.0 | nt | nt
C=CCC[C@H](Cc1ccc(F)cc1)C(=O)OC[C@@H](Cc1c[nH]c2ccccc12)NC(=O)[C@@H](CC=C)CC(=O)N[C@H](CO)Cc1ccccc1 | 7.1 | 7.5 | 5.1 | -5.3 | 1.1 | nt | nt
Clc1ccc(OCc2nc(-c3ccccn3)n[nH]2)cc1 | 7.0 | 6.4 | 9.4* | 0.9 | 2.7 | 5.4 | 4.3
C#CCN(C[C@H]1[C@H](OC(=O)Nc2c(C)noc2C)[C@H](OC(=O)Nc2c(C)noc2C)CN(C(=O)OC(C)C)N1C(=O)OC(C)C)S(=O)(=O)c1ccc(C)cc1 | 5.1 | nt | 5.3 | -4.8 | -6.4 | nt | nt
COc1cc(F)c(S(=O)(=O)N2CCCN(S(=O)(=O)c3cccc(N)c3)CC2)c(F)c1 | -3.0 | nt | -2.6 | 2.5 | -2.3 | nt | nt
SMILES | ADAM10 inh | MT1-MMP act inh | ADAM17 inh | Tn7 DDE FP | Tn6 DDE FP | ADAM10 counter | ADAM17 confirm
COc1cccc(CNC(=O)[C@H]2CCCN2C(=O)[C@H]2CCCN2C(=O)c2ccc(Cl)cc2)c1 | 0.0 | nt | 0.5 | 0.0 | -3.5 | nt | nt
CCN(C[C@H]1[C@@H](c2ccc(C3=CCCC3)cc2)[C@H](CO)N1C(=O)c1cccnc1)S(=O)(=O)c1ccccc1[N+](=O)[O-] | 6.6 | nt | 0.5 | 2.5 | -3.5 | nt | nt
CC1=C(C(=O)OCCNC(=O)c2ccccc2O)C(c2ccccc2[N+](=O)[O-])C(C(=O)OCC2CCCO2)=C(C)N1 (configuration not stated) | 15.0 | -20.2 | 13.3* | -4.5 | 0.0 | 16.3 | 7.3
CCc1ccc(NC2=CC(=O)CC(c3ccco3)C2)cc1 (configuration not stated) | 14.5 | -0.8 | 9.6* | -1.1 | -13.8 | -6.0 | 2.4
Cc1ccc(S(=O)(=O)N2C[C@H]3C(=O)C[C@@H](c4ccccc4)N(S(=O)(=O)c4ccc(C)cc4)[C@H]3C[C@H]2c2cccc3ccccc23)cc1 | 6.6 | -0.7 | 11.0* | -6.8 | -5.3 | 17.9 | 13.5*
COC(=O)C1CN(CCc2ccccc2)CCS(=O)(=O)N1Cc1ccc(OC)cc1 (configuration not stated) | -3.0 | nt | -4.3 | 3.7 | 1.9 | nt | nt
O=C(c1ccccc1Cl)N1CCSCCS1(=O)=O | -13.2 | nt | -2.3 | -4.0 | -0.7 | nt | nt
O=C1CCCCC1C(Nc1ccc(Cl)cc1)c1ccccc1 (configuration not stated) | 18.0 | 0.1 | 10.6* | 0.1 | 2.6 | 13.6 | 13.2*
CCC1C(=NO)C(CC)C(c2ccccc2)NC1c1ccccc1 (configuration not stated) | 16.4 | -36.8 | 17.1* | -2.3 | -6.4 | 15.5 | 10.2*
